Results reported in ChEMBL document CHEMBL4052595, “Application of Residual Dipolar Couplings and Selective Quantitative NOE to Establish the Structures of Tetranortriterpenoids from Xylocarpus rumphii” (J Nat Prod, 2017).
Activity calls are given as the source filed them.

Columns and labels:
Assay type in all cases: functional, cell-based
OVCAR-4 = test: Growth inhibition of human OVCAR4 cells at 10^-5 M incubated for 48 hrs by sulforhodamine B assay
Outline: (§1)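 Run in the NCI59 one-dose cell-line screen, with each compound tested at a single concentration of 1 × 10−5 M.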

OVCAR-8 = test: Growth inhibition of human OVCAR8 cells at 10^-5 M incubated for 48 hrs by sulforhodamine B assay; outline: as §1
SK-MEL-2 = test: Growth inhibition of human SK-MEL-2 cells at 10^-5 M incubated for 48 hrs by sulforhodamine B assay; outline: as §1
HT-29 = test: Growth inhibition of human HT-29 cells at 10^-5 M incubated for 48 hrs by sulforhodamine B assay; outline: as §1
CCRF-CEM = test: Growth inhibition of human CCRF-CEM cells at 10^-5 M incubated for 48 hrs by sulforhodamine B assay; outline: as §1
SN12C = test: Growth inhibition of human SN12C cells at 10^-5 M incubated for 48 hrs by sulforhodamine B assay; outline: as §1
PC-3 = test: Growth inhibition of human PC3 cells at 10^-5 M incubated for 48 hrs by sulforhodamine B assay; outline: as §1
M14 = test: Growth inhibition of human M14 cells at 10^-5 M incubated for 48 hrs by sulforhodamine B assay; outline: as §1
CAKI-1 = test: Growth inhibition of human Caki1 cells at 10^-5 M incubated for 48 hrs by sulforhodamine B assay; outline: as §1
Hs-578T = test: Growth inhibition of human Hs 578T cells at 10^-5 M incubated for 48 hrs by sulforhodamine B assay; outline: as §1
HCT-116 = test: Growth inhibition of human HCT116 cells at 10^-5 M incubated for 48 hrs by sulforhodamine B assay; outline: as §1
UO-31 = test: Growth inhibition of human UO31 cells at 10^-5 M incubated for 48 hrs by sulforhodamine B assay
Outline: (§2)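 Tested at a single concentration of 1 × 10−5 M as part of the NCI59 cell-line one-dose screen.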

SR = test: Growth inhibition of human SR cells at 10^-5 M incubated for 48 hrs by sulforhodamine B assay; outline: as §1
RXF 393 = test: Growth inhibition of human RXF393 cells at 10^-5 M incubated for 48 hrs by sulforhodamine B assay; outline: as §1
NCI-H522 = test: Growth inhibition of human NCI-H522 cells at 10^-5 M incubated for 48 hrs by sulforhodamine B assay; outline: as §1
RPMI-8226 = test: Growth inhibition of human RPMI8226 cells at 10^-5 M incubated for 48 hrs by sulforhodamine B assay; outline: as §1
NCI-H322M = test: Growth inhibition of human NCI-H322M cells at 10^-5 M incubated for 48 hrs by sulforhodamine B assay; outline: as §1
A549 = test: Growth inhibition of human A549/ATCC cells at 10^-5 M incubated for 48 hrs by sulforhodamine B assay; outline: as §1
NCI-H23 = test: Growth inhibition of human NCI-H23 cells at 10^-5 M incubated for 48 hrs by sulforhodamine B assay; outline: as §1
ACHN = test: Growth inhibition of human ACHN cells at 10^-5 M incubated for 48 hrs by sulforhodamine B assay; outline: as §1
LOX IMVI = test: Growth inhibition of human LOXIMVI cells at 10^-5 M incubated for 48 hrs by sulforhodamine B assay; outline: as §1
NCI-H226 = test: Growth inhibition of human NCI-H226 cells at 10^-5 M incubated for 48 hrs by sulforhodamine B assay; outline: as §1
K562 = test: Growth inhibition of human K562 cells at 10^-5 M incubated for 48 hrs by sulforhodamine B assay; outline: as §1
HOP-92 = test: Growth inhibition of human HOP92 cells at 10^-5 M incubated for 48 hrs by sulforhodamine B assay; outline: as §1
SNB-19 = test: Growth inhibition of human SNB19 cells at 10^-5 M incubated for 48 hrs by sulforhodamine B assay; outline: as §1
NCI-H460 = test: Growth inhibition of human NCI-H460 cells at 10^-5 M incubated for 48 hrs by sulforhodamine B assay; outline: as §1
T47D = test: Growth inhibition of human T47D cells at 10^-5 M incubated for 48 hrs by sulforhodamine B assay; outline: as §2
TK-10 = test: Growth inhibition of human TK10 cells at 10^-5 M incubated for 48 hrs by sulforhodamine B assay; outline: as §2
COLO 205 = test: Growth inhibition of human COLO205 cells at 10^-5 M incubated for 48 hrs by sulforhodamine B assay; outline: as §1
SF-268 = test: Growth inhibition of human SF268 cells at 10^-5 M incubated for 48 hrs by sulforhodamine B assay; outline: as §1
SF-295 = test: Growth inhibition of human SF295 cells at 10^-5 M incubated for 48 hrs by sulforhodamine B assay; outline: as §1
OVCAR-5 = test: Growth inhibition of human OVCAR5 cells at 10^-5 M incubated for 48 hrs by sulforhodamine B assay; outline: as §1
HCT-15 = test: Growth inhibition of human HCT15 cells at 10^-5 M incubated for 48 hrs by sulforhodamine B assay; outline: as §1
MCF7 = test: Growth inhibition of human MCF7 cells at 10^-5 M incubated for 48 hrs by sulforhodamine B assay; outline: as §1
SF-539 = test: Growth inhibition of human SF539 cells at 10^-5 M incubated for 48 hrs by sulforhodamine B assay; outline: as §1
HOP-62 = test: Growth inhibition of human HOP62 cells at 10^-5 M incubated for 48 hrs by sulforhodamine B assay; outline: as §1
MDA-MB-435 = test: Growth inhibition of human MDA-MB-435 cells at 10^-5 M incubated for 48 hrs by sulforhodamine B assay; outline: as §1
DU-145 = test: Growth inhibition of human DU145 cells at 10^-5 M incubated for 48 hrs by sulforhodamine B assay; outline: as §1
SK-OV-3 = test: Growth inhibition of human SKOV3 cells at 10^-5 M incubated for 48 hrs by sulforhodamine B assay; outline: as §1
SNB-75 = test: Growth inhibition of human SNB75 cells at 10^-5 M incubated for 48 hrs by sulforhodamine B assay; outline: as §1
EKVX = test: Growth inhibition of human EKVX cells at 10^-5 M incubated for 48 hrs by sulforhodamine B assay; outline: as §1
BT-549 = test: Growth inhibition of human BT549 cells at 10^-5 M incubated for 48 hrs by sulforhodamine B assay; outline: as §1
HL-60(TB) = test: Growth inhibition of human HL-60(TB) cells at 10^-5 M incubated for 48 hrs by sulforhodamine B assay
Outline: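 Run in the NCI59 cell-line one-dose screen, with each compound tested at a single concentration of 1 × 10−5 M.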

SW-620 = test: Growth inhibition of human SW620 cells at 10^-5 M incubated for 48 hrs by sulforhodamine B assay; outline: as §2
A498 = test: Growth inhibition of human A498 cells at 10^-5 M incubated for 48 hrs by sulforhodamine B assay; outline: as §1
NCI/ADR-RES = test: Growth inhibition of human NCI/ADR-RES cells at 10^-5 M incubated for 48 hrs by sulforhodamine B assay; outline: as §1
HCC 2998 = test: Growth inhibition of human HCC2998 cells at 10^-5 M incubated for 48 hrs by sulforhodamine B assay; outline: as §1
IGROV-1 = test: Growth inhibition of human IGROV1 cells at 10^-5 M incubated for 48 hrs by sulforhodamine B assay; outline: as §1
MOLT-4 = test: Growth inhibition of human MOLT4 cells at 10^-5 M incubated for 48 hrs by sulforhodamine B assay; outline: as §1
UACC-257 = test: Growth inhibition of human UACC257 cells at 10^-5 M incubated for 48 hrs by sulforhodamine B assay; outline: as §2
SK-MEL-5 = test: Growth inhibition of human SK-MEL-5 cells at 10^-5 M incubated for 48 hrs by sulforhodamine B assay; outline: as §1
U-251 = test: Growth inhibition of human U251 cells at 10^-5 M incubated for 48 hrs by sulforhodamine B assay; outline: as §2
SK-MEL-28 = test: Growth inhibition of human SK-MEL-28 cells at 10^-5 M incubated for 48 hrs by sulforhodamine B assay; outline: as §1
KM12 = test: Growth inhibition of human KM12 cells at 10^-5 M incubated for 48 hrs by sulforhodamine B assay; outline: as §1
786-0 = test: Growth inhibition of human 786-0 cells at 10^-5 M incubated for 48 hrs by sulforhodamine B assay; outline: as §1
UACC-62 = test: Growth inhibition of human UACC62 cells at 10^-5 M incubated for 48 hrs by sulforhodamine B assay; outline: as §2
MDA-MB-231 = test: Growth inhibition of human MDA-MB-231 cells at 10^-5 M incubated for 48 hrs by sulforhodamine B assay; outline: as §1
OVCAR-3 = test: Growth inhibition of human OVCAR3 cells at 10^-5 M incubated for 48 hrs by sulforhodamine B assay; outline: as §1

Measured: growth inhibition (GI)

CC[C@H](C)C(=O)O[C@@H]1[C@@H]2[C@@H](OC(=O)C(C)C)[C@@]34O[C@]2(O)[C@@](C)([C@@H](CC(=O)OC)C1(C)C)[C@H]3CC[C@]1(C)C4=CC(=O)O[C@H]1C1=CC(O)OC1=O (stereo partly drawn)
inactive: all assays above
